According to ChEMBL document CHEMBL4265973, “Broad-spectrum antibacterial amphiphilic aminoglycosides: A new focus on the structure of the lipophilic groups extends the series of active dialkyl neamines” (Eur J Med Chem, 2018):
In brackets after ≈: the same amount, converted by molar mass. Activity calls are given as the source filed them. The rule behind the calls is not given here.

Legend:
J774 [1] = test: (§1) Cytotoxicity against mouse J774 cells assessed as cell viability at 30 uM after 24 hrs by MTT assay relative to control; format: cell-based; conditions: j774, 24 h, 30 µM
In short: (§2)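 Murine J774 macrophages are exposed for 24 h to compound at 10 or 30 µM, then given 0.2 mg/mL MTT for 1 h. The reaction is stopped with DMSO and OD read at 570 nm; viability is metabolic activity as % of control. The number of independent experiments is given per value.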

J774 [2] = test: (§3) Cytotoxicity against mouse J774 cells assessed as cell viability at 10 uM after 24 hrs by MTT assay relative to control; format: cell-based; conditions: j774, 24 h, 10 µM; in short: as §2
Pseudomonas aeruginosa [3] = test: Antibacterial activity against Pseudomonas aeruginosa ATCC 27853 measured over 1 month by microdilution assay; format: functional, organism-based
In short: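 Serial passage of P. aeruginosa ATCC 27853 held continuously at half the MIC for up to 38 days. […] The new minimal inhibitory concentration is read by visual inspection, confirmed by agar dilution, and the drug level raised to match.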

Pseudomonas aeruginosa [4] = test: microbe, parasite or virus in culture; conditions: ATCC 27853
Escherichia coli [5] = test: Antibacterial activity against Escherichia coli PAZ505H8101 harboring AAC6'-1B by microdilution assay; format: functional
In short: (§4)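 Broth microdilution MIC per CLSI recommendations, fresh culture in cation-adjusted Mueller-Hinton broth, starting inoculum 10^6 cells.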

Escherichia coli [6] = test: Antibacterial activity against Escherichia coli L8058.1 harboring ANT2'-1A by microdilution assay; format: functional; in short: as §4
Pseudomonas aeruginosa [7] = test: Antibacterial activity against Pseudomonas aeruginosa PA22 harboring surexp MexXY by microdilution assay; format: functional; in short: as §4
Klebsiella pneumoniae = test: Antibacterial activity against Klebsiella pneumoniae 700603 by microdilution assay; format: functional
In short: (§5)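 Broth microdilution per CLSI recommendations, using a fresh culture in cation-adjusted Mueller-Hinton broth (CA-MHB) and a starting inoculum of 10^6 cells; the MIC is the value read.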

Staphylococcus aureus [8] = test: Antibacterial activity against methicillin-resistant Staphylococcus aureus ATCC 33592 by microdilution assay; format: functional; in short: as §4
Pseudomonas aeruginosa [9] = test: Antibacterial activity against Pseudomonas aeruginosa PA406 harboring triABC deletion mutant by microdilution assay; format: functional; in short: as §4
Pseudomonas aeruginosa [10] = test: Antibacterial activity against Pseudomonas aeruginosa FO3 harboring AAC6'-2A by microdilution assay; format: functional; in short: as §4
[11] = as §1; format: cell-based; conditions: J774 cells, read-out: Activity; in short: as §2
Acinetobacter lwoffii [12] = test: Antibacterial activity against Acinetobacter lwoffii ATCC 17925 by microdilution assay; format: functional; in short: as §5
Escherichia coli [13] = test: microbe, parasite or virus in culture; conditions: ATCC 25922
Acinetobacter lwoffii [14] = test: Antibacterial activity against Acinetobacter lwoffii AI.88-483 harboring APH3'-6A by microdilution assay; format: functional; in short: as §4
Staphylococcus aureus [15] = test: Antibacterial activity against Staphylococcus aureus ATCC 25923 by microdilution assay; format: functional; in short: as §4
[16] = as §3; format: cell-based; conditions: J774 cells, read-out: Activity; in short: as §2
Pseudomonas aeruginosa [17] = test: Antibacterial activity against Pseudomonas aeruginosa ATCC 27853 by microdilution assay; format: functional; in short: as §5
Staphylococcus aureus [18] = test: Antibacterial activity against Staphylococcus aureus SA-1 expressing NorA pump by microdilution assay
Pseudomonas aeruginosa [19] = test: Antibacterial activity against Pseudomonas aeruginosa ATCC 27853 after 15 to 38 days by microdilution assay; format: functional

| Molecule | Activity (J774 [1]) | Activity (J774 [2]) | Activity (Pseudomonas aeruginosa [3]) | MIC (Pseudomonas aeruginosa [4]) | MIC (Escherichia coli [5]) | MIC (Escherichia coli [6]) | MIC (Pseudomonas aeruginosa [7]) | MIC (Klebsiella pneumoniae) | MIC (Staphylococcus aureus [8]) | MIC (Pseudomonas aeruginosa [9]) | MIC (Pseudomonas aeruginosa [10]) | viability at 24 h, 30 µM [11] | MIC (Acinetobacter lwoffii [12]) | MIC (Escherichia coli [13]) | MIC (Acinetobacter lwoffii [14]) | MIC (Staphylococcus aureus [15]) | viability at 24 h, 10 µM [16] | MIC (Pseudomonas aeruginosa [17]) | MIC (Staphylococcus aureus [18]) | MIC (Pseudomonas aeruginosa [19]) |
| --- | --- | --- | --- | --- | --- | --- | --- | --- | --- | --- | --- | --- | --- | --- | --- | --- | --- | --- | --- | --- |
| GENTAMICIN | 82.9% | 88.4% | – | – | – | – | – | – | – | – | – | – | – | – | – | – | – | – | – | – |
| NC[C@H]1O[C@H](O[C@H]2[C@H](O)[C@@H](O)[C@H](N)C[C@@H]2N)[C@H](N)[C@@H](OCCCc2ccc3ccccc3c2)[C@@H]1OCCCc1ccc2ccccc2c1 | – | – | Active | – | – | – | – | – | – | – | – | – | – | – | – | – | – | – | – | – |
| O=C(O)c1cn(C2CC2)c2cc(N3CCNCC3)c(F)cc2c1=O [CIPROFLOXACIN] | – | – | Active | 16 µg/mL (≈ 48.3 µM) | – | – | – | – | – | – | – | – | – | – | – | – | – | – | – | – |
| CCCCCCCCO[C@@H]1[C@@H](N)[C@@H](O[C@H]2[C@H](O)[C@@H](OCCCCCCCC)[C@H](N)C[C@@H]2N)O[C@H](CN)[C@H]1O | – | – | – | – | 2 to 4 µg/mL (≈ 3.66 to 7.32 µM) | 4 µg/mL (≈ 7.32 µM) | 8 µg/mL (≈ 14.6 µM) | 8 µg/mL (≈ 14.6 µM) | 2 µg/mL (≈ 3.66 µM) | 2 µg/mL (≈ 3.66 µM) | 8 µg/mL (≈ 14.6 µM) | 65.1% | 2 to 4 µg/mL (≈ 3.66 to 7.32 µM) | 4 µg/mL (≈ 7.32 µM) | 128 µg/mL (≈ 234 µM) | 1 µg/mL (≈ 1.83 µM) | 91.3% | 2 µg/mL (≈ 3.66 µM) | 1 µg/mL (≈ 1.83 µM) | – |
| CCCCCCCCCCCO[C@@H]1[C@@H](N)[C@@H](O[C@H]2[C@H](O)[C@@H](OCCCCCCC)[C@H](N)C[C@@H]2N)O[C@H](CN)[C@H]1O | – | – | – | – | 2 µg/mL (≈ 3.48 µM) | 4 µg/mL (≈ 6.96 µM) | 4 µg/mL (≈ 6.96 µM) | 4 µg/mL (≈ 6.96 µM) | 1 µg/mL (≈ 1.74 µM) | 2 µg/mL (≈ 3.48 µM) | 4 µg/mL (≈ 6.96 µM) | 39.1% | 2 µg/mL (≈ 3.48 µM) | 2 µg/mL (≈ 3.48 µM) | > 128 µg/mL | 1 µg/mL (≈ 1.74 µM) | 88.4% | 2 µg/mL (≈ 3.48 µM) | 32 µg/mL (≈ 55.7 µM) | – |
| NC[C@H]1O[C@H](O[C@H]2[C@H](O)[C@@H](OCCCc3ccc4ccccc4c3)[C@H](N)C[C@@H]2N)[C@H](N)[C@@H](OCCCc2ccc3ccccc3c2)[C@@H]1O | – | – | Active | – | 4 to 8 µg/mL (≈ 6.07 to 12.1 µM) | 16 µg/mL (≈ 24.3 µM) | 16 µg/mL (≈ 24.3 µM) | 32 µg/mL (≈ 48.6 µM) | 2 µg/mL (≈ 3.04 µM) | 2 to 4 µg/mL (≈ 3.04 to 6.07 µM) | 16 µg/mL (≈ 24.3 µM) | 89.5% | 4 µg/mL (≈ 6.07 µM) | 8 µg/mL (≈ 12.1 µM) | 32 to 64 µg/mL (≈ 48.6 to 97.1 µM) | 2 µg/mL (≈ 3.04 µM) | 91.1% | 8 to 16 µg/mL (≈ 12.1 to 24.3 µM) | 2 µg/mL (≈ 3.04 µM) | – |
| CCCCCCCO[C@@H]1[C@@H](O)[C@H](O[C@H]2O[C@H](CN)[C@@H](O)[C@H](O)[C@H]2N)[C@@H](N)C[C@H]1N | – | – | – | – | > 128 µg/mL | > 128 µg/mL | > 128 µg/mL | > 128 µg/mL | > 128 µg/mL | > 128 µg/mL | > 128 µg/mL | 71.3% | 64 µg/mL (≈ 152 µM) | > 128 µg/mL | > 128 µg/mL | > 128 µg/mL | 84.3% | > 128 µg/mL | > 128 µg/mL | – |
| CCCCCCCCCCCO[C@@H]1[C@@H](O)[C@H](O[C@H]2O[C@H](CN)[C@@H](O)[C@H](O)[C@H]2N)[C@@H](N)C[C@H]1N | – | – | – | – | > 128 µg/mL | > 128 µg/mL | > 128 µg/mL | > 128 µg/mL | 8 µg/mL (≈ 16.8 µM) | 16 µg/mL (≈ 33.6 µM) | > 128 µg/mL | 83.4% | 64 µg/mL (≈ 134 µM) | > 128 µg/mL | > 128 µg/mL | 32 µg/mL (≈ 67.1 µM) | 74.7% | > 128 µg/mL | 8 µg/mL (≈ 16.8 µM) | – |
| CCCCCCCCCO[C@@H]1[C@@H](N)[C@@H](O[C@H]2[C@H](O)[C@@H](OCCCCCCCCC)[C@H](N)C[C@@H]2N)O[C@H](CN)[C@H]1O | – | – | – | – | 2 to 4 µg/mL (≈ 3.48 to 6.96 µM) | 2 to 4 µg/mL (≈ 3.48 to 6.96 µM) | 4 µg/mL (≈ 6.96 µM) | 4 µg/mL (≈ 6.96 µM) | 2 to 4 µg/mL (≈ 3.48 to 6.96 µM) | 2 to 4 µg/mL (≈ 3.48 to 6.96 µM) | 4 to 8 µg/mL (≈ 6.96 to 13.9 µM) | 67.4% | 2 µg/mL (≈ 3.48 µM) | 2 to 4 µg/mL (≈ 3.48 to 6.96 µM) | 16 µg/mL (≈ 27.8 µM) | 1 µg/mL (≈ 1.74 µM) | 86.7% | 2 to 4 µg/mL (≈ 3.48 to 6.96 µM) | 1 µg/mL (≈ 1.74 µM) | 4 µg/mL (≈ 6.96 µM) |
| CCCCCCCO[C@@H]1[C@@H](N)[C@@H](O[C@H]2[C@H](O)[C@@H](OCCCCCCC)[C@H](N)C[C@@H]2N)O[C@H](CN)[C@H]1O | – | – | – | – | 16 µg/mL (≈ 30.8 µM) | 32 µg/mL (≈ 61.7 µM) | 16 µg/mL (≈ 30.8 µM) | 64 µg/mL (≈ 123 µM) | 8 µg/mL (≈ 15.4 µM) | 4 µg/mL (≈ 7.71 µM) | 8 µg/mL (≈ 15.4 µM) | 79.9% | 32 µg/mL (≈ 61.7 µM) | 32 µg/mL (≈ 61.7 µM) | > 128 µg/mL | 8 µg/mL (≈ 15.4 µM) | 96.3% | 32 µg/mL (≈ 61.7 µM) | 8 µg/mL (≈ 15.4 µM) | – |
